A word on the IC50: it is the concentration that inhibits the measured activity by half.

Drawing on ChEMBL document CHEMBL1137257, “Synthesis and evaluation of thiazepines as interleukin-1beta converting enzyme (ICE) inhibitors” (Bioorg Med Chem Lett, 2006), this text covers IC50 and Selectivity ratio for 11 compounds.

In one experiment the target is T1, Caspase-3 (Homo sapiens, UniProt P42574).
T1 sequence (P42574 whole entry): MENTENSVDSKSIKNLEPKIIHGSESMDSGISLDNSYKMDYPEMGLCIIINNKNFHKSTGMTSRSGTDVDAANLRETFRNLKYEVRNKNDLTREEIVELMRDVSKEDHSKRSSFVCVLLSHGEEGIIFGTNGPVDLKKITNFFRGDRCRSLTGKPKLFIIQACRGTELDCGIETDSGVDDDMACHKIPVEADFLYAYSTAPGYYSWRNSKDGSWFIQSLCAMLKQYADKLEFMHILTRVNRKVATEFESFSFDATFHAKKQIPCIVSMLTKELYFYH
As to the kind of experiment: Inhibition of Caspase 3. In outline:
(§1)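 Isolated enzymes (ICE, caspase-3, caspase-8) were assayed with fluorogenic substrates following the supplier's kit protocol. Cleavage was followed for 30 min at 37 °C by fluorescence (excitation 390 nm, emission 460 nm). IC50 was calculated as [I]/((Vo/Vi) − 1) from the initial velocities with (Vi) and without (Vo) inhibitor.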

The next experiment concerns THP-1. As to the kind of experiment: Inhibition of LPS-induced ILbeta1 release in human THP1 cells. It is filed as functional, cell-based. In outline: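 Human monocytic THP-1 cells (2 × 10⁶/ml, RPMI 1640) were preincubated 15 min with or without compound added as DMSO solutions, with test concentrations starting at 1 nM. Cells were then stimulated with LPS for 4 h and centrifuged. Inhibition of IL-1β production was measured.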

For another experiment, the species on record is Homo sapiens. Description: Selectivity for ICE over Caspase 8.
A further experiment deals with T2, Caspase-1 (Homo sapiens, UniProt P29466).
T2 sequence (P29466 whole entry): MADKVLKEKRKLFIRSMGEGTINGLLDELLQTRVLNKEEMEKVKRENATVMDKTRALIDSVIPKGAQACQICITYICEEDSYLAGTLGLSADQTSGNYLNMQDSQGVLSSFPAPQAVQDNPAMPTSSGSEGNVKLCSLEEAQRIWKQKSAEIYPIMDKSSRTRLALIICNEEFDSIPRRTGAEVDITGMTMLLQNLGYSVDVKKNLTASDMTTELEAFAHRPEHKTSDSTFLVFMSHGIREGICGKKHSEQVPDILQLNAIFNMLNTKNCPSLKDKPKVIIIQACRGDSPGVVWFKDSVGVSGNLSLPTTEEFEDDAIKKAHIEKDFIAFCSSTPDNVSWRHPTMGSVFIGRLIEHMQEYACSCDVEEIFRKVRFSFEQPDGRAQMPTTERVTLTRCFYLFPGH
As to the kind of experiment: Inhibition of ICE. The essentials:
as §1

For the next experiment, the target named is Caspase-8 (Homo sapiens, UniProt Q14790). As to the kind of experiment: Inhibition of Caspase 8. In outline:
as §1

Each structure is given as a SMILES string. A value given as a limit tells only on which side of the number the result lay.

Chain of Caspase-8 (Q14790 217-374 limits assumed): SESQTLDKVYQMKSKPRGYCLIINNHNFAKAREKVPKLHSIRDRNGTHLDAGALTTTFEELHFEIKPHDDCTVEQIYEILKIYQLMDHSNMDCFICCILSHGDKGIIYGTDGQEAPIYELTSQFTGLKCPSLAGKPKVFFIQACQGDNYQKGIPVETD
Chain of Caspase-8 (Q14790 385-479 limits assumed): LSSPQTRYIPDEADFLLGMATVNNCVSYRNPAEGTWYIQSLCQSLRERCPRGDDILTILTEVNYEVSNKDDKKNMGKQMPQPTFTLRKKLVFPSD

On to `CCO[C@@H]1OC(=O)C[C@@H]1NC(=O)[C@@H]1CCCN2C(=O)CC[C@H](NC(=O)c3nccc4ccccc34)C(=O)N12` [PRALNACASAN], for which the results for the IC50 against Caspase-3 and with THP-1 were 1.3 µM and 0.19 µM, respectively.

For the compound `O=C(CN1CCSC[C@H](NC(=O)c2ccccc2)C1=O)N[C@H]1CC(=O)OC1O` (some centres undefined), the IC50 at Caspase-3 was more than 10 µM; on Caspase-1, 0.35 µM; against Caspase-8, 5.2 µM; in the experiment with THP-1 it was 1.7 µM. Moreover, the Selectivity ratio in the experiment listed under Homo sapiens is more than 100.

Turning to `O=C(CN1CCS(=O)(=O)C[C@H](NC(=O)c2cccc(C(F)(F)F)c2)C1=O)N[C@H]1CC(=O)OC1O` (some centres undefined), the Selectivity ratio in the experiment listed under Homo sapiens is more than 100. Further, half-maximal inhibition with THP-1 (IC50) was put at 3.4 µM.

`O=C(CN1CCSC[C@H](NC(=O)c2nccc3ccccc23)C1=O)N[C@H]1CC(=O)OC1O` (some centres undefined): the IC50 was more than 10 µM against Caspase-3, 0.07 µM against Caspase-1, 7 µM against Caspase-8 and 0.73 µM in the experiment on THP-1. Besides, the Selectivity ratio in the experiment filed under Homo sapiens is more than 100.

Turning to `O=C(CN1CCSC[C@H](NC(=O)c2cccc(C(F)(F)F)c2)C1=O)N[C@H]1CC(=O)OC1O` (some centres undefined), the IC50 is more than 10 µM against Caspase-3, 0.15 µM against Caspase-1, more than 10 µM at Caspase-8 and 1 µM in the experiment with THP-1. In addition, in the experiment listed under Homo sapiens, the Selectivity ratio is more than 100.

`O=C(CN1CCS(=O)(=O)C[C@H](NC(=O)c2ccc3ccccc3c2)C1=O)N[C@H]1CC(=O)OC1O` (some centres undefined): the IC50 against Caspase-3 is more than 10 µM; at Caspase-1, 0.15 µM; at Caspase-8, more than 10 µM; in the experiment on THP-1 it was 1.1 µM. For the same compound, the Selectivity ratio in the experiment filed under Homo sapiens was more than 100.

As for `O=C(CN1CCS(=O)(=O)C[C@H](NC(=O)c2nccc3ccccc23)C1=O)N[C@H]1CC(=O)OC1O` (some centres undefined), the IC50 is more than 10 µM against Caspase-3, 0.13 µM at Caspase-1, 5 µM against Caspase-8 and 1.4 µM in the experiment on THP-1. The Selectivity ratio in the experiment filed under Homo sapiens was more than 100.

Take `O=C(CN1CCS(=O)(=O)C[C@H](NC(=O)c2cc3ccccc3s2)C1=O)N[C@H]1CC(=O)OC1O` (some centres undefined): the IC50 was more than 10 µM against Caspase-3, 0.32 µM on Caspase-1, 8.5 µM against Caspase-8 and 1.7 µM with THP-1. In the experiment listed under Homo sapiens, the Selectivity ratio was more than 100.

`O=C(CN1CCSC[C@H](NC(=O)c2ccc3ccccc3c2)C1=O)N[C@H]1CC(=O)OC1O` (some centres undefined): the IC50 is more than 10 µM at Caspase-3, 0.03 µM against Caspase-1, 9.4 µM against Caspase-8 and 0.48 µM in the experiment with THP-1. The Selectivity ratio in the experiment filed under Homo sapiens is more than 100.

On to `O=C(CN1CCSC[C@H](NC(=O)c2cc3ccccc3s2)C1=O)N[C@H]1CC(=O)OC1O` (some centres undefined), for which the IC50 is more than 10 µM against Caspase-3, 0.08 µM on Caspase-1, 9.5 µM against Caspase-8 and 0.64 µM in the experiment on THP-1. In the experiment filed under Homo sapiens, the Selectivity ratio is more than 100.

Take `O=C(CN1CCS(=O)(=O)C[C@H](NC(=O)c2ccccc2)C1=O)N[C@H]1CC(=O)OC1O` (some centres undefined): the IC50 at Caspase-3 is more than 10 µM; at Caspase-1 it was 2.3 µM; at Caspase-8, more than 10 µM; in the experiment with THP-1, 3.2 µM. Moreover, the Selectivity ratio in the experiment listed under Homo sapiens was more than 100.
